Assay results from ChEMBL document CHEMBL3244375, “Hypolipidemic arylthioalkanoic acids” (J Med Chem, 1977).

Experiments:
Rattus norvegicus [1] = experiment: Hypolipidemic activity in Sprague-Dawley rat assessed as reduction in serum cholesterol level at 0.25 % compound administered in diet for 14 days relative to control; format: functional; design: scale not given: the % may be the effect or the level left
Outline: (§1)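 Test compound mixed into feed, given ad libitum to rats for 14 days; controls received feed alone. Rats then weighed and killed by decapitation; blood collected and serum cholesterol and triglycerides measured by previously described methods. Data reported as mg% serum with SD per group, % change versus control; significance by Student's t test. Dose-response groups of eight rats.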

Rattus norvegicus [2] = experiment: Hypolipidemic activity in Sprague-Dawley rat assessed as reduction in serum triglyceride level at 0.25 % compound administered in diet for 14 days relative to control; format: functional; design: scale not given: the % may be the effect or the level left; outline: as §1
Rattus norvegicus [3] = experiment: Toxicity in Sprague-Dawley rat assessed as increase in liver weight at 0.25 % compound administered in diet for 14 days relative to control; format: organism-based; details: in vivo, po, 336 h
Outline: (§2)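 Rats fed compound-containing diet ad libitum for 14 days alongside feed-only controls, eight rats per group in the dose-response study. At sacrifice by decapitation, liver removed and weighed. Change from controls scored semi-quantitatively, each + or − sign representing about a 10% change.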

Rattus norvegicus [4] = experiment: Hypolipidemic activity in Sprague-Dawley rat assessed as reduction in serum cholesterol level at 0.125 % compound administered in diet for 14 days relative to control; format: functional; design: scale not given: the % may be the effect or the level left; outline: as §1
Rattus norvegicus [5] = experiment: Hypolipidemic activity in Sprague-Dawley rat assessed as reduction in serum triglyceride level at 0.125 % compound administered in diet for 14 days relative to control; format: functional; design: scale not given: the % may be the effect or the level left; outline: as §1
Rattus norvegicus [6] = experiment: Toxicity in Sprague-Dawley rat assessed as increase in liver weight at 0.125 % compound administered in diet for 14 days relative to control; format: organism-based; details: in vivo, po, 336 h; outline: as §2
[7] = Retardation factor of the compound by thin layer chromatography; format: physicochemical
Rattus norvegicus [8] = experiment: Hypolipidemic activity in Sprague-Dawley rat assessed as reduction in serum cholesterol level at 0.06 % compound administered in diet for 14 days relative to control; format: functional; design: scale not given: the % may be the effect or the level left; outline: as §1
[9] = Toxicity in rat; format: organism-based; details: in vivo
Rattus norvegicus [10] = experiment: Hypolipidemic activity in Sprague-Dawley rat assessed as reduction in serum cholesterol level at 0.03 % compound administered in diet for 14 days relative to control; format: functional; design: scale not given: the % may be the effect or the level left; outline: as §1
Rattus norvegicus [11] = experiment: Hypolipidemic activity in Sprague-Dawley rat assessed as reduction in serum triglyceride level at 0.06 % compound administered in diet for 14 days relative to control; format: functional; design: scale not given: the % may be the effect or the level left; outline: as §1
[12] = Toxicity in mouse; format: organism-based; details: in vivo
Rattus norvegicus [13] = experiment: Hypolipidemic activity in Sprague-Dawley rat assessed as reduction in serum triglyceride level at 0.03 % compound administered in diet for 14 days relative to control; format: functional; design: scale not given: the % may be the effect or the level left; outline: as §1
Rattus norvegicus [14] = experiment: Toxicity in Sprague-Dawley rat assessed as mortality at 0.125 % compound administered in diet for 14 days relative to control; format: organism-based; details: in vivo, po, 336 h
Outline: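 Compound mixed into rat feed and given ad libitum for 14 days; control groups received feed alone. At the end of the period, animals were weighed and killed by decapitation, blood was collected, and the liver was removed and weighed.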

CCCCCC(Sc1cc(C(C)(C)C)c(O)c(C(C)(C)C)c1)C(=O)O (configuration not stated)
Activity (Rattus norvegicus [1]): -24%
Activity (Rattus norvegicus [2]): -53%
Activity (Rattus norvegicus [3]): 10%

CCCC(C)(Sc1cc(C(C)(C)C)c(O)c(C(C)(C)C)c1)C(=O)O (configuration not stated)
Activity (Rattus norvegicus [4]): 12%
Activity (Rattus norvegicus [5]): -55%
Activity (Rattus norvegicus [6]): 30%

CCCCC(Sc1ccc(OC)cc1)C(=O)O (configuration not stated)
Activity (Rattus norvegicus [4]): -12%
deltaRm [7]: 0.08
Activity (Rattus norvegicus [5]): -45%
Activity (Rattus norvegicus [6]): 0%

CCCCC(Sc1ccc(Br)c(C)c1)C(=O)O (configuration not stated)
Activity (Rattus norvegicus [4]): -17%
deltaRm [7]: 0.51
Activity (Rattus norvegicus [5]): -49%
Activity (Rattus norvegicus [6]): 20%

CC(C)(Sc1cc(C(C)(C)C)c(O)c(C(C)(C)C)c1)Sc1cc(C(C)(C)C)c(O)c(C(C)(C)C)c1 [PROBUCOL]
Activity (Rattus norvegicus [1]): 38%
Activity (Rattus norvegicus [2]): -33%
Activity (Rattus norvegicus [3]): 0%

CCCCCC(C)(Sc1cc(C(C)(C)C)c(O)c(C(C)(C)C)c1)C(=O)O (configuration not stated)
Activity (Rattus norvegicus [4]): -10%
Activity (Rattus norvegicus [5]): -60%
Activity (Rattus norvegicus [6]): 10%

CCC(Sc1cc(C(C)(C)C)c(O)c(C(C)(C)C)c1)C(=O)O (configuration not stated)
Activity (Rattus norvegicus [1]): -37%
Activity (Rattus norvegicus [2]): -74%
Activity (Rattus norvegicus [3]): 40%

CCCCC(Sc1cc(C(C)(C)C)cc(C(C)(C)C)c1)C(=O)O (configuration not stated)
Activity (Rattus norvegicus [1]): -20%
Activity (Rattus norvegicus [4]): -23%
Activity (Rattus norvegicus [2]): -41%
deltaRm [7]: 1.18
Activity (Rattus norvegicus [5]): -58%
Activity (Rattus norvegicus [6]): 20%

CCCCC(Oc1cc(C(C)(C)C)c(O)c(C(C)(C)C)c1)C(=O)O (configuration not stated)
Activity (Rattus norvegicus [4]): -7%
Activity (Rattus norvegicus [5]): -38%
Activity (Rattus norvegicus [6]): 20%

CCC(Oc1cc(C(C)(C)C)c(O)c(C(C)(C)C)c1)C(=O)O (configuration not stated)
Activity (Rattus norvegicus [4]): 6%
Activity (Rattus norvegicus [5]): 38%

CCOC(=O)C(C)(C)Sc1cc(C(C)(C)C)c(O)c(C(C)(C)C)c1
Activity (Rattus norvegicus [1]): -23%
Activity (Rattus norvegicus [2]): -60%
Activity (Rattus norvegicus [3]): 20%

CCCCCCC(C)(Sc1cc(C(C)(C)C)cc(C(C)(C)C)c1)C(=O)O (configuration not stated)
Activity (Rattus norvegicus [4]): -38%
Activity (Rattus norvegicus [5]): -68%
Activity (Rattus norvegicus [6]): 30%

CCCCC(Sc1ccccc1)C(=O)O (configuration not stated)
Activity (Rattus norvegicus [4]): -16%
deltaRm [7]: 0
Activity (Rattus norvegicus [5]): -37%
Activity (Rattus norvegicus [6]): 0%

CCCCC(C(=O)O)c1cc(C(C)(C)C)c(O)c(C(C)(C)C)c1 (configuration not stated)
Activity (Rattus norvegicus [4]): -20%
Activity (Rattus norvegicus [5]): -24%

CCCCC(Oc1cc(C(C)(C)C)c(O)c(C(C)(C)C)c1)C(=O)OCC (configuration not stated)
Activity (Rattus norvegicus [4]): -13%
Activity (Rattus norvegicus [5]): -28%
Activity (Rattus norvegicus [6]): 10%

CCCCC(C(=O)OCC)c1cc(C(C)(C)C)c(O)c(C(C)(C)C)c1 (configuration not stated)
Activity (Rattus norvegicus [4]): -2%
Activity (Rattus norvegicus [5]): -10%

CCCC(C)(Sc1cc(C(C)(C)C)cc(C(C)(C)C)c1)C(=O)O (configuration not stated)
Activity (Rattus norvegicus [4]): -29%
Activity (Rattus norvegicus [5]): -80%
Activity (Rattus norvegicus [6]): 40%

CCCCC(Sc1cc(C(C)(C)C)c(O)c(C(C)(C)C)c1)C(=O)O (racemic)
Activity (Rattus norvegicus [8]): -28%
Activity (Rattus norvegicus [1]): -30%
LD50 [9]: 7200 mg/kg
Activity (Rattus norvegicus [4]): -32%
Activity (Rattus norvegicus [2]): -69%
Activity (Rattus norvegicus [10]): -21%
deltaRm [7]: 0.96
Activity (Rattus norvegicus [11]): -61%
LD50 [12]: 5000 mg/kg
Activity (Rattus norvegicus [5]): -66%
Activity (Rattus norvegicus [13]): -35%
Activity (Rattus norvegicus [3]): 20%
Activity (Rattus norvegicus [6]): 10%

CCCCCCC(C)(Sc1cc(C(C)(C)C)c(O)c(C(C)(C)C)c1)C(=O)O (configuration not stated)
Activity (Rattus norvegicus [4]): 17%
Activity (Rattus norvegicus [5]): -73%
Activity (Rattus norvegicus [6]): 10%

CCCC(Sc1cc(C(C)(C)C)c(O)c(C(C)(C)C)c1)C(=O)OCC (configuration not stated)
Activity (Rattus norvegicus [1]): 0%
Activity (Rattus norvegicus [2]): -54%
Activity (Rattus norvegicus [3]): 0%

CC(C)(C)c1cc(OCC(=O)O)cc(C(C)(C)C)c1O
Activity (Rattus norvegicus [4]): 13%
Activity (Rattus norvegicus [5]): -50%

CC(Oc1cc(C(C)(C)C)c(O)c(C(C)(C)C)c1)C(=O)O (configuration not stated)
Activity (Rattus norvegicus [14]): Toxic

CCCCC(Sc1ccc(C)cc1)C(=O)O (configuration not stated)
Activity (Rattus norvegicus [4]): -11%
deltaRm [7]: 0.23
Activity (Rattus norvegicus [5]): -23%
Activity (Rattus norvegicus [6]): 0%

CCCCC(Sc1cc(C2CCCC2)c(O)c(C2CCCC2)c1)C(=O)O (configuration not stated)
Activity (Rattus norvegicus [4]): -11%
deltaRm [7]: 0.94
Activity (Rattus norvegicus [5]): -16%
Activity (Rattus norvegicus [6]): Non-toxic

CCCCCC(C)(Sc1cc(C(C)(C)C)cc(C(C)(C)C)c1)C(=O)O (configuration not stated)
Activity (Rattus norvegicus [4]): -27%
Activity (Rattus norvegicus [5]): -73%
Activity (Rattus norvegicus [6]): 20%

CC(C)(Sc1cc(C(C)(C)C)c(O)c(C(C)(C)C)c1)C(=O)O
Activity (Rattus norvegicus [1]): -21%
Activity (Rattus norvegicus [2]): -66%
Activity (Rattus norvegicus [3]): 40%

CC(C)(C)c1cc(SCC(=O)O)cc(C(C)(C)C)c1O
Activity (Rattus norvegicus [1]): -16%

CCCCC(C(=O)O)S(=O)(=O)c1cc(C(C)(C)C)c(O)c(C(C)(C)C)c1 (configuration not stated)
Activity (Rattus norvegicus [1]): -17%
Activity (Rattus norvegicus [4]): -14%
Activity (Rattus norvegicus [2]): -44%
Activity (Rattus norvegicus [5]): -36%
Activity (Rattus norvegicus [6]): 20%

CCCCC(Sc1cc(C2CCCCC2)c(O)c(C2CCCCC2)c1)C(=O)O (configuration not stated)
Activity (Rattus norvegicus [4]): -3%
deltaRm [7]: 1.1
Activity (Rattus norvegicus [5]): 5%
Activity (Rattus norvegicus [6]): Non-toxic

CC(Sc1cc(C(C)(C)C)c(O)c(C(C)(C)C)c1)C(=O)O (configuration not stated)
Activity (Rattus norvegicus [1]): -32%
Activity (Rattus norvegicus [2]): -78%
Activity (Rattus norvegicus [3]): 30%

CCOC(=O)C(CC)Sc1cc(C(C)(C)C)c(O)c(C(C)(C)C)c1 (configuration not stated)
Activity (Rattus norvegicus [1]): -5%
Activity (Rattus norvegicus [4]): 13%
Activity (Rattus norvegicus [2]): -55%
Activity (Rattus norvegicus [5]): -43%
Activity (Rattus norvegicus [3]): 10%

CCC(C)(Sc1cc(C(C)(C)C)c(O)c(C(C)(C)C)c1)C(=O)O (configuration not stated)
Activity (Rattus norvegicus [1]): -32%
Activity (Rattus norvegicus [2]): -80%
Activity (Rattus norvegicus [3]): 40%

CC(C)(Sc1cc(C(C)(C)C)cc(C(C)(C)C)c1)C(=O)O
Activity (Rattus norvegicus [4]): -31%
Activity (Rattus norvegicus [5]): -63%
Activity (Rattus norvegicus [6]): 30%

CCCCC(Sc1ccc(Cl)cc1)C(=O)O (configuration not stated)
Activity (Rattus norvegicus [4]): -16%
deltaRm [7]: 0.25
Activity (Rattus norvegicus [5]): -41%
Activity (Rattus norvegicus [6]): 0%

CCOC(=O)C(C)(C)Oc1ccc(Cl)cc1 [CLOFIBRATE]
Activity (Rattus norvegicus [1]): -28%
Activity (Rattus norvegicus [2]): -50%
Activity (Rattus norvegicus [3]): 20%

CCCC(Sc1cc(C(C)(C)C)c(O)c(C(C)(C)C)c1)C(=O)O (configuration not stated)
Activity (Rattus norvegicus [4]): -3%
Activity (Rattus norvegicus [5]): -72%
Activity (Rattus norvegicus [6]): 30%

CCCCC(C)(Sc1cc(C(C)(C)C)c(O)c(C(C)(C)C)c1)C(=O)O (configuration not stated)
Activity (Rattus norvegicus [4]): 8%
Activity (Rattus norvegicus [5]): -66%
Activity (Rattus norvegicus [6]): 20%
